The values below come from ChEMBL document CHEMBL1144027, “Synthesis and antimycobacterial evaluation of newer 1-cyclopropyl-1,4-dihydro-6-fluoro-7-(substituted secondary amino)-8-methoxy-5-(sub)-4-oxoquinoline-3-carboxylic acids” (Bioorg Med Chem, 2008).

Data set [1] has as its system Mycobacterium tuberculosis. Nature of the data set: Antimycobacterial activity against Mycobacterium tuberculosis H37Rv by agar dilution method. The data set is classed as functional. The procedure, abridged: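 Agar dilution MIC on Middlebrook 7H11 agar with OADC, following the NCCLS-recommended approach, run in duplicate. The MDR clinical isolate was resistant to isoniazid, rifampicin, ethambutol and ofloxacin.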
Background: In agar dilution the substance is mixed into plates at graded concentrations.

Data set [2] has as its system Mycolicibacterium smegmatis. Nature of the data set: Antimycobacterial activity against Mycobacterium smegmatis MC2 by agar dilution method. The data set is classed as functional. The procedure, abridged:
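Agar dilution in Middlebrook 7H11 agar with OADC, run along NCCLS-recommended lines; M. smegmatis ATCC 14468 (MC2); MIC determined in duplicate.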

The subject of data set [3] is Mycobacterium tuberculosis. The data set can be described thus: Antimycobacterial activity against Mycobacterium tuberculosis ATCC 35801 infected in CD1 mouse assessed as bacterial load in lungs at 50 mg/kg, ip after 10 days. The data set is classed as functional. As to conditions: route intraperitoneal. The procedure, abridged:
(§1)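 Female CD-1 mice, 6 weeks old, six per group, infected IV via caudal vein with ~10⁷ viable organisms. Intraperitoneal treatment started 10 days after inoculation and ran 10 days. At 35 days post-infection, spleens and right lungs were homogenised and serially 10-fold diluted onto 7H10 agar, incubated 4 weeks at 37 °C in ambient air. CFU compared with vehicle-treated controls.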

Data set [4] relates to Mycobacterium tuberculosis. The data set can be described thus: Antimycobacterial activity against Mycobacterium tuberculosis ATCC 35801 infected in CD1 mouse assessed as bacterial load in spleen at 50 mg/kg, ip after 10 days. The following applies: route intraperitoneal. The data set is classed as functional. Put shortly: as §1
Another data set has as its system Vero. The data set can be described thus: Cytotoxicity against african green monkey Vero cells after 72 hrs by MTT assay. The data set is classed as cell-based. The following applies: Chlorocebus sabaeus. Put shortly:
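Mammalian Vero cells exposed to compounds at 62.5 µg/ml for 72 h; viability read by cellular conversion of MTT to formazan (Cell Titer 96 non-radioactive proliferation assay).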

In data set [5] the target is DNA gyrase subunit B (Mycobacterium smegmatis (strain ATCC 700084 / mc(2)155), UniProt A0QNE0). The data set can be described thus: Inhibition of Mycobacterium smegmatis MC2 DNA gyrase GyrB ATPase supercoiling activity. Set-up: species or system Mycolicibacterium smegmatis. Put shortly:
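Gyrase purified from M. smegmatis MC2 cells; compounds in DMSO pre-incubated with enzyme, then 400 ng relaxed pUC18 added in 35 mM Tris-HCl pH 7.5, 5 mM MgCl2, 25 mM K glutamate, 2 mM spermidine, 2 mM ATP, BSA, tRNA, 5% glycerol; 30 min; heat-stopped 65 °C 15 min; agarose gel, ethidium bromide staining; ciprofloxacin 10 µg/ml and 5% DMSO controls.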

For data set [6], the system named is Mycobacterium tuberculosis. The data set can be described thus: Antimycobacterial activity against Mycobacterium tuberculosis ATCC 35801 infected in CD1 mouse assessed as bacterial load in spleen at 25 mg/kg, ip after 10 days. The data set is classed as functional. The following applies: route intraperitoneal. The procedure, abridged: as §1
The subject of data set [7] is Mycobacterium tuberculosis. Nature of the data set: Antimycobacterial activity against Mycobacterium tuberculosis ATCC 35801 infected in CD1 mouse assessed as bacterial load in lungs at 25 mg/kg, ip after 10 days. The data set is classed as functional. The following applies: route intraperitoneal. Put shortly: as §1
For data set [8], the system named is Mus musculus. Nature of the data set: Phototoxicity in Swiss albino mouse assessed as ear thickness at 140 mg/kg, po after 96 hrs of irradiation. The data set is classed as organism-based. Set-up: dose 140 mg/kg, route oral. The following applies: in vivo. The procedure, abridged:
(§2)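 Female Swiss albino mice (~2 months, 20-25 g), fasted ≥18 h, single 140 mg/kg oral gavage dose; groups of 6 (compound, lomefloxacin HCl 140 mg/kg, 0.5% carboxymethylcellulose vehicle 10 ml/kg); UV irradiation 4 h (~18 J/cm²) right after dosing; both ears scored for erythema, oedema, thickness pre-dose, at end of irradiation, and ~24-96 h; thickness given as mean of both ears ± SEM.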

The subject of data set [9] is Mus musculus. The data set can be described thus: Phototoxicity in Swiss albino mouse assessed as erythema incidence at 140 mg/kg, po after 4 hrs of irradiation. The data set is classed as organism-based. Set-up: dose 140 mg/kg, route oral. As to conditions: in vivo. Put shortly:
as §2

In data set [10] the test system is Mus musculus. The data set can be described thus: Phototoxicity in Swiss albino mouse assessed as ear thickness at 140 mg/kg, po after 48 hrs of irradiation. As to conditions: in vivo. Set-up: dose 140 mg/kg, route oral. The data set is classed as organism-based. Put shortly:
as §2

The subject of data set [11] is Mus musculus. Nature of the data set: Phototoxicity in Swiss albino mouse assessed as ear thickness at 140 mg/kg, po after 4 hrs of irradiation. The data set is classed as organism-based. Also on record: dose 140 mg/kg, route oral. The following applies: in vivo. The procedure, abridged: as §2
Data set [12] deals with Mus musculus. Nature of the data set: Phototoxicity in Swiss albino mouse assessed as ear thickness at 140 mg/kg, po after 72 hrs of irradiation. Set-up: dose 140 mg/kg, route oral. As to conditions: in vivo. The data set is classed as organism-based. The procedure, abridged: as §2
The test system of data set [13] is Mus musculus. Nature of the data set: Phototoxicity in Swiss albino mouse assessed as ear thickness at 140 mg/kg, po after 24 hrs of irradiation. The data set is classed as organism-based. Set-up: dose 140 mg/kg, route oral. The following applies: in vivo. The procedure, abridged:
as §2

Data set [14] has as its system Mus musculus. Nature of the data set: Phototoxicity in Swiss albino mouse assessed as erythema incidence at 140 mg/kg, po after 96 hrs of irradiation. Also on record: dose 140 mg/kg, route oral. The data set is classed as organism-based. As to conditions: in vivo. The procedure, abridged:
as §2

For data set [15], the system named is Mus musculus. The data set can be described thus: (§3) Phototoxicity in Swiss albino mouse assessed as erythema incidence at 140 mg/kg, po after 48 hrs of irradiation. The data set is classed as organism-based. Set-up: dose 140 mg/kg, route oral. As to conditions: in vivo. Put shortly: as §2
The test system of data set [16] is Mus musculus. The data set can be described thus: Phototoxicity in Swiss albino mouse assessed as erythema incidence at 140 mg/kg, po after 24 hrs of irradiation. The data set is classed as organism-based. Set-up: dose 140 mg/kg, route oral. The following applies: in vivo. The procedure, abridged:
as §2

Data set [17] has as its system Mus musculus. Described as §3. The data set is classed as organism-based. Set-up: dose 140 mg/kg, route oral. The following applies: in vivo. Put shortly: as §2
This is another data set of the same source.

The nature of data set [18]: Selectivity index, ratio of IC50 for monkey Vero cells to MIC for Mycobacterium tuberculosis H37Rv. The data set is classed as functional.

≈ marks a conversion by molar mass, not a printed value.

Sequence of DNA gyrase subunit B (Mycobacterium smegmatis (strain ATCC 700084 / mc(2)155), UniProt A0QNE0) (A0QNE0 whole entry): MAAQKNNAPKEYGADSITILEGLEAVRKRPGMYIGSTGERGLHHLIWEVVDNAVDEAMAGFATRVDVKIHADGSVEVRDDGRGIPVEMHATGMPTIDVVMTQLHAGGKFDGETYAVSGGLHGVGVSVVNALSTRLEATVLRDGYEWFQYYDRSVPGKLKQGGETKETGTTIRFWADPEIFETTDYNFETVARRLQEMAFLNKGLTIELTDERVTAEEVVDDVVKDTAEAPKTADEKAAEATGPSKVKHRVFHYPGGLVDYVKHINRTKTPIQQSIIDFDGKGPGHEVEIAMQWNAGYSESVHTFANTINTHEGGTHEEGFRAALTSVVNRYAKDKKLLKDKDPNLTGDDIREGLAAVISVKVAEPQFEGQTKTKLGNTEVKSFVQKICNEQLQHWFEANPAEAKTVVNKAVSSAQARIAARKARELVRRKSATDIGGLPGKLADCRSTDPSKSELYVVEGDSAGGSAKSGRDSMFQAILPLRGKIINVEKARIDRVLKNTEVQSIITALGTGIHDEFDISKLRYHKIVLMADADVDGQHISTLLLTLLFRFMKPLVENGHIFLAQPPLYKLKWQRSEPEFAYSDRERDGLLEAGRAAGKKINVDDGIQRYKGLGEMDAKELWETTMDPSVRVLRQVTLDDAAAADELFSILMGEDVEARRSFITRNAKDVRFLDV

Broadly, the MIC is the smallest concentration in the dilution series that meets the test's criterion for growth inhibition. One may read the IC50 as the concentration that inhibits the measured activity by half. In the case of `COc1c(N2CCNC(C)C2)c(F)cc2c(=O)c(C(=O)O)cn(C3CC3)c12` (configuration not stated) [GATIFLOXACIN], the MIC in data set [1] is 1.04 µM (≈ 0.39 µg/mL); in data set [2], 2.08 µM (≈ 0.781 µg/mL). Moreover, the figures for the Activity in data set [3] and in data set [4] were 6.02 and 6.92, respectively. For the same compound, the IC50 in the data set with Vero is above 155 µM.

As for `COc1c(N2CCC3(CC2)OCCO3)c(F)cc2c(=O)c(C(=O)O)cn(C3CC3)c12`, the MIC in data set [1] worked out at 0.93 µM (≈ 0.389 µg/mL); in data set [2], 1.86 µM (≈ 0.778 µg/mL). Further, the Activity in [3] is listed as 6.12; in data set [4], 6.41. Further, the IC50 in [5] is above 119 µM; in the data set on Vero it was 149 µM.

`NNC(=O)c1ccncc1` [ISONIAZID]: the figures for the Activity in data set [6] and in data set [7] were 4.71 and 5.86, respectively. For the same compound, the MIC in [1] is 0.36 µM (≈ 0.0494 µg/mL); in data set [2] it was 45.6 µM (≈ 6.25 µg/mL). Moreover, the IC50 in the data set with Vero was above 456 µM.

For `COc1c(N2CCN(C(=O)C3COc4ccccc4O3)CC2)c(F)cc2c(=O)c(C(=O)O)cn(C3CC3)c12` (configuration not stated), the minimal inhibitory concentration (MIC) in data set [1] and in data set [2] was 1.49 µM (≈ 0.78 µg/mL) in each case. Moreover, the Activity in the data set with Mus musculus [8] is 0.32 mm; with Mus musculus [9] it was “Non-toxic”; with Mus musculus [10], 0.33 mm; in the data set with Mus musculus [11], 0.31 mm; in the data set on Mus musculus [12], 0.33 mm; with Mus musculus [13] it was 0.32 mm. The Activity entry in the data set with Mus musculus [14], in the data set with Mus musculus [15], in the data set on Mus musculus [16] and with Mus musculus [17] was “Non-toxic” each time. In addition, the half-maximal inhibitory concentration (IC50) in [5] was 57.3 µM; with Vero, 119 µM.

As to `COc1ccc(CC2C3=C(CCCC3)CCN2c2c(F)c([N+](=O)[O-])c3c(=O)c(C(=O)O)cn(C4CC4)c3c2OC)cc1` (configuration not stated), the Selectivity index in data set [18] is given as 676.31. Moreover, the figures for the MIC in data set [1] and in [2] were 0.16 µM (≈ 0.0924 µg/mL) and 0.68 µM (≈ 0.393 µg/mL), respectively. Besides, the Activity with Mus musculus [8] is on record as 0.32 mm; in the data set with Mus musculus [9], “Non-toxic”; with Mus musculus [10], 0.33 mm; in the data set with Mus musculus [11], 0.33 mm; in the data set on Mus musculus [12] it was 0.33 mm; in data set [3] it was 5.41. Also, the Activity was 0.32 mm in the data set on Mus musculus [13]; 6.1 in [4]; “Non-toxic” in the data set on Mus musculus [14]; “Non-toxic” with Mus musculus [15]; “Non-toxic” in the data set on Mus musculus [16]; “Non-toxic” with Mus musculus [17]. Besides, the results for the IC50 (in data set [5]; in the data set on Vero) were 51.9 µM and 108 µM, respectively.
